Data reported in ChEMBL document CHEMBL1157578, “Design, synthesis, and biological evaluation of novel water-soluble triptolide derivatives: Antineoplastic activity against imatinib-resistant CML cells bearing T315I mutant Bcr-Abl” (Bioorg Med Chem, 2010).
Active and inactive are the calls of the source.

How the values were obtained:
[1] = Cytotoxicity against human KBM5 cells harboring Bcr-Abl T315I mutant after 72 hrs by MTT assay; format: functional, cell-based; details: KBM5, 72 h
[2] = Cytotoxicity against human KBM5 cells harboring wild type Bcr-Abl after 72 hrs by MTT assay; details: KBM5, 72 h
KBM5 [3] = assay: Cytotoxicity against human KBM5 cells harboring wild type Bcr-Abl at 0.001 to 17 uM after 72 hrs by MTS assay; format: functional, cell-based
Outline: (§1)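 KBM5 (wild-type p210 Bcr-Abl) or KBM5-T315I cells in IMDM + 10% heat-inactivated FCS. The T315I subline was kept in 1 µM imatinib, removed 2–3 days before assay. Cells incubated 72 h with increasing concentrations. Viability by MTS at 490 nm, as percent of control; IC50 from dose–response curves.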

Mus musculus [4] = assay: Toxicity in BALB/c nu/nu mouse xenografted with human KBM5 cells harboring Bcr-Abl T315I mutant at 0.5 mg/kg/day, ip for 2 weeks administered on day 14 after tumor implantation by pilot dose-finding test; format: organism-based; design: route intraperitoneal; details: in vivo, 336 h
[5] = Downregulation of Bcr-Abl mRNA level in human KBM5 cells harboring wild type Bcr-Abl at 50 to 100 nM after 18 hrs by semi-quantitative RT-PCR analysis; format: functional, cell-based
Outline: (§2)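 KBM5 and KBM5-T315I cells exposed to 50 or 100 nM, or control medium, for 18 h. Bcr-Abl and GAPDH mRNA measured by semi-quantitative RT-PCR; products run on 1% agarose and stained with ethidium bromide.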

MEF = assay: Cytotoxicity against MEF after 72 hrs by MTS assay; format: cell-based; details: Mus musculus
Outline: (§3)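 MEF and NHFB fibroblasts cultured in DMEM + 10% FCS. Exposed to increasing concentrations for 72 h. Viability by MTS reagent, optical density at 490 nm.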

KBM5 [6] = assay: Inhibition of RNA polymerase 2 in human KBM5 cells harboring wild type Bcr-Abl assessed as decrease in polymerase 2 phosphorylation after 18 hrs by Western blot analysis; format: cell-based
Outline: (§4)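 Cells exposed for 18 h at the indicated concentrations. Whole-cell lysates made in RIPA buffer with phosphatase and protease inhibitors. Western blot for Bcr-Abl (c-Abl C-19), phospho-c-Abl Y245, phospho-RNA polymerase II, PARP, and actin as loading control.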

[7] = Downregulation of Bcr-Abl protein level in mouse 32D cells harboring Bcr-Abl T315I mutant after 18 hrs by Western blot analysis; format: functional, cell-based; outline: as §4
KBM5 [8] = assay: Induction of apoptosis in human KBM5 cells harboring Bcr-Abl T315I mutant assessed as PARP cleavage at 50 to 100 uM after 18 hrs by Western blot analysis; format: functional, cell-based
Mus musculus [9] = assay: Toxicity in BALB/c nu/nu mouse xenografted with human KBM5 cells harboring Bcr-Abl T315I mutant assessed as occurrence of myelosuppression at 0.5 mg/kg/day, ip for 2 weeks administered on day 14 after tumor implantation; format: organism-based; design: route intraperitoneal; details: in vivo, 336 h
Outline: (§5)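 Male nu/nu BALB/c mice (6–8 weeks) received 3 × 10⁷ KBM5-T315I cells subcutaneously in the flank. At about 50 mm³ (day 14) they were randomized, 4 per group, to daily ip drug in normal saline or the same volume of saline for two weeks. Body weight, feeding and motor activity were monitored, along with morbidity and mortality. At the end, blood was taken for AST, ALT, LDH and complete blood count.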

[10] = Downregulation of Bcr-Abl protein level in human KBM5 cells harboring Bcr-Abl T315I mutant after 18 hrs by Western blot analysis; format: functional, cell-based; outline: as §4
[11] = Cytotoxicity against imatinib-resistant human KBM5 cells harboring Bcr-Abl T315I mutant after 72 hrs by MTS assay; format: functional, cell-based; details: KBM5, 72 h; outline: as §1
HCT-116 = assay: Inhibition of RNA polymerase 2 in human HCT116 cells assessed as decrease in polymerase 2 phosphorylation at 50 to 100 nM after 18 hrs by Western blot analysis; format: cell-based
Mus musculus [12] = assay: Toxicity in BALB/c nu/nu mouse xenografted with human KBM5 cells harboring Bcr-Abl T315I mutant assessed as increase in blood aspartate aminotransferase level at 0.5 mg/kg/day, ip for 2 weeks administered on day 14 after tumor implantation; format: organism-based; design: route intraperitoneal; details: in vivo, 336 h; outline: as §5
Mus musculus [13] = assay: Toxicity in BALB/c nu/nu mouse xenografted with human KBM5 cells harboring Bcr-Abl T315I mutant assessed as morbidity at 0.5 mg/kg/day, ip for 2 weeks administered on day 14 after tumor implantation; format: organism-based; design: route intraperitoneal; details: in vivo, 336 h; outline: as §5
[14] = Cytotoxicity against human KBM5 cells harboring wild type Bcr-Abl after 72 hrs by MTS assay; format: functional, cell-based; details: KBM5, 72 h; outline: as §1
Mus musculus [15] = assay: Toxicity in BALB/c nu/nu mouse xenografted with human KBM5 cells harboring Bcr-Abl T315I mutant assessed as mortality at 0.5 mg/kg/day, ip for 2 weeks administered on day 14 after tumor implantation; format: organism-based; design: route intraperitoneal; details: in vivo, 336 h; outline: as §5
Mus musculus [16] = assay: Toxicity in BALB/c nu/nu mouse xenografted with human KBM5 cells harboring Bcr-Abl T315I mutant assessed as increase in blood alanine aminotransferase level at 0.5 mg/kg/day, ip for 2 weeks administered on day 14 after tumor implantation; format: organism-based; design: route intraperitoneal; details: in vivo, 336 h; outline: as §5
[17] = Cytotoxicity against mouse 32D cells harboring wild type Bcr-Abl after 72 hrs by MTS assay; format: functional, cell-based
Outline: (§6)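 32D myeloid cells stably expressing wild-type or T315I Bcr-Abl, maintained in RPMI 1640 + 10% FBS. Treated with increasing concentrations for 72 h. Viability by MTS, optical density at 490 nm.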

KBM5 [18] = assay: Cytotoxicity against imatinib-resistant human KBM5 cells harboring Bcr-Abl T315I mutant at 0.001 to 17 uM after 72 hrs by MTS assay; format: functional, cell-based; outline: as §1
Mus musculus [19] = assay: Toxicity in BALB/c nu/nu mouse xenografted with human KBM5 cells harboring Bcr-Abl T315I mutant assessed as change in body weight at 0.5 mg/kg/day, ip for 2 weeks administered on day 14 after tumor implantation; format: organism-based; design: route intraperitoneal; details: in vivo, 336 h; outline: as §5
[20] = Downregulation of Bcr-Abl mRNA level in human KBM5 cells harboring Bcr-Abl T315I mutant at 50 to 100 nM after 18 hrs by semi-quantitative RT-PCR analysis; format: functional, cell-based; outline: as §2
HeLa = assay: Inhibition of RNA polymerase 2 in human HeLa cells assessed as decrease in polymerase 2 phosphorylation at 50 to 100 nM after 18 hrs by Western blot analysis; format: cell-based
[21] = Cytotoxicity against NHFB after 72 hrs by MTS assay; design: species or system Homo sapiens; outline: as §3
DU-145 = assay: Inhibition of RNA polymerase 2 in human DU145 cells assessed as decrease in polymerase 2 phosphorylation at 50 to 100 nM after 18 hrs by Western blot analysis; format: cell-based
[22] = Downregulation of Bcr-Abl protein level in mouse 32D cells harboring wild type Bcr-Abl after 18 hrs by Western blot analysis; format: functional, cell-based; outline: as §4
Mus musculus [23] = assay: Toxicity in BALB/c nu/nu mouse xenografted with human KBM5 cells harboring Bcr-Abl T315I mutant assessed as effect on motor activity at 0.5 mg/kg/day, ip for 2 weeks administered on day 14 after tumor implantation; format: organism-based; design: route intraperitoneal; details: in vivo, 336 h; outline: as §5
KBM5 [24] = assay: Antitumor activity against Bcr-Abl T315I mutant expressing human KBM5 cells xenografted in BALB/c nu/nu mouse assessed as decrease in tumor volume at 0.5 mg/kg/day, ip for 2 weeks administered on day 14 after tumor implantation; format: functional, organism-based
Outline: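 KBM5-T315I cells, 3 × 10⁷, injected s.c. into the flanks of male nu/nu BALB/c mice aged 6–8 weeks. Dosing began at about 50 mm³ on day 14: 0.5 mg/kg/d i.p. in normal saline for two weeks, with saline controls and four mice per group. Calipers every other day; volume = a² × b × 0.4.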

[25] = Downregulation of Bcr-Abl protein level in human KBM5 cells harboring wild type Bcr-Abl after 18 hrs by Western blot analysis; format: functional, cell-based; outline: as §4
KBM5 [26] = assay: Induction of apoptosis in human KBM5 cells harboring wild type Bcr-Abl assessed as PARP cleavage at 50 to 100 uM after 18 hrs by Western blot analysis; format: functional, cell-based
Mus musculus [27] = assay: Toxicity in BALB/c nu/nu mouse xenografted with human KBM5 cells harboring Bcr-Abl T315I mutant assessed as effect on feeding behavior at 0.5 mg/kg/day, ip for 2 weeks administered on day 14 after tumor implantation; format: organism-based; design: route intraperitoneal; details: in vivo, 336 h; outline: as §5
KBM5 [28] = assay: Inhibition of RNA polymerase 2 in human KBM5 cells harboring Bcr-Abl T315I mutant assessed as decrease in polymerase 2 phosphorylation after 18 hrs by Western blot analysis; format: cell-based; outline: as §4
[29] = Cytotoxicity against imatinib-resistant mouse 32D cells harboring Bcr-Abl T315I mutant after 72 hrs by MTS assay; format: functional, cell-based; outline: as §6

Cc1ccc(NC(=O)c2ccc(CN3CCN(C)CC3)cc2)cc1Nc1nccc(-c2cccnc2)n1 [IMATINIB]
280 nM: IC50 [2]
5400 nM: IC50 [1]

CC(C)[C@]12O[C@H]1[C@@H]1O[C@@]13[C@H]1CCC4=C(COC4=O)[C@@H]1C[C@@H]1O[C@@]13[C@@H]2OC(=O)CN1CCOCC1
80 nM: IC50 [29]
70 nM: IC50 [17]
Non-toxic: Activity (Mus musculus [4]) | Activity (Mus musculus [9]) | Activity (Mus musculus [12]) | Activity (Mus musculus [13]) | Activity (Mus musculus [15]) | Activity (Mus musculus [16]) | Activity (Mus musculus [19]) | Activity (Mus musculus [23]) | Activity (Mus musculus [27])
active: Activity (KBM5 [3]) | Activity [5] | inhibition (KBM5 [6]) Dose-dependent effect | Activity [7] Dose-dependent effect | Activity (KBM5 [8]) | Activity [10] Dose-dependent effect | inhibition (HCT-116) | Activity (KBM5 [18]) | Activity [20] | inhibition (HeLa) | inhibition (DU-145) | Activity [22] Dose-dependent effect | Activity (KBM5 [24]) | Activity [25] Dose-dependent effect | Activity (KBM5 [26]) | inhibition (KBM5 [28]) Dose-dependent effect
11500 nM: IC50 (MEF)
10400 nM: IC50 [21]
52.5 nM: IC50 [14]
20.7 nM: IC50 [11]
